ChEMBL document CHEMBL4392831, “Discovery of a novel class of potent and selective tetrahydroindazole-based sigma-1 receptor ligands” (Bioorg Med Chem, 2019)

System: not listed separately
Assay: Thermodynamic solubility in pH 7.4 PBS buffer incubated for 16 hrs by UV-absorption spectroscopy
Format: physicochemical
Details: pH 7.4, 16 h
Outline: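 A standard curve per compound was built from UV absorbance of acetonitrile dilutions (500 to 0.9 μM, DMSO held at 0.5%) made from DMSO stock. For the sample, 1 mg compound in 1 mL PBS pH 7.4 was stirred at 500 rpm for 16 h at room temperature, then equilibrated 30 min and passed through a 0.2 μm filter. Filtrate UV absorbance was read on a plate reader and solubility extrapolated from the curve.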

| SMILES | Therm solubility [µM] |
| --- | --- |
| O=C(c1c2c(nn1-c1ccccc1)CCC(NCc1ccc(F)cc1)C2)N1CCCCC1 (stereo unspecified) | 508 |
| CCCn1nc(C(=O)N(C)C)c2c1CCC(NCc1ccc(F)cc1)C2 (stereo unspecified) | 1780 |
| O=C(c1c2c(nn1-c1ccc(F)cc1)CCC(NCc1ccc(F)cc1)C2)N1CCCCC1 (stereo unspecified) | 110 |
| O=C(c1nn(-c2ccccc2)c2c1CC(NCc1ccccc1)CC2)N1CCCCC1 (stereo unspecified) | 1570 |
| O=C(c1c2c(nn1-c1ccccc1)CCC(NCCc1ccc3c(c1)OCO3)C2)N1CCCCC1 (stereo unspecified) | 655 |

Target: T1, Sigma non-opioid intracellular receptor 1 (Homo sapiens, UniProt Q99720)
T1 sequence (Q99720 whole entry): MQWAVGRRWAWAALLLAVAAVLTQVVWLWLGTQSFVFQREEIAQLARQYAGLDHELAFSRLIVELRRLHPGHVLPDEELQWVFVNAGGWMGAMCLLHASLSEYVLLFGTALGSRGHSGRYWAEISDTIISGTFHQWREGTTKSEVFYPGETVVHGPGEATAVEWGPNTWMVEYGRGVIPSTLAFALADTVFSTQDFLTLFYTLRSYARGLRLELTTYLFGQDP
Assay: Displacement of [3H]-(+)-pentazocine from recombinant human sigma1 receptor expressed in HEK293 cell membranes after 120 mins by microbeta scintillation counting method
Details: not given

| SMILES | Ki [nM] |
| --- | --- |
| Cc1nc(-c2ccc(Cl)cc2)nc(OCCCN2CCCCC2)c1Cl | 1.1 |
| c1ccc(OCc2cc(OC[C@@H]3CCCN3)no2)cc1 | 4.1 |

System: not listed separately
Assay: Stability in mouse liver microsomes assessed as parent compound remaining at 10 uM in presence of NADPH incubated for 60 mins at 37 degC by UPLC/MS analysis
Format: ADME, Microsome
Details: 1 h
Outline: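 Mouse liver microsomes at 0.4 mg/mL with NADPH cofactor in phosphate buffer (0.5 M), compound at 10 μM, verapamil control. T0 sample quenched at once; others shaken 60 min at 37 °C, then stopped with 2 volumes ice-cold acetonitrile. After centrifugation, parent quantified by UPLC/MS in SRM mode. % remaining = (conc at 60 min / conc at 0 min) ×100. Duplicate runs, mean reported.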

| SMILES | Stability [%] |
| --- | --- |
| O=C(c1c2c(nn1-c1ccccc1)CCC(NCc1ccc(F)cc1)C2)N1CCCCC1 (stereo unspecified) | 7 |
| CCCn1nc(C(=O)N(C)C)c2c1CCC(NCc1ccc(F)cc1)C2 (stereo unspecified) | 21 |
| O=C(c1c2c(nn1-c1ccc(F)cc1)CCC(NCc1ccc(F)cc1)C2)N1CCCCC1 (stereo unspecified) | 25 |
| O=C(c1nn(-c2ccccc2)c2c1CC(NCc1ccccc1)CC2)N1CCCCC1 (stereo unspecified) | 0.3 |
| O=C(c1c2c(nn1-c1ccccc1)CCC(NCCc1ccc3c(c1)OCO3)C2)N1CCCCC1 (stereo unspecified) | 24 |
| O=C(c1c2c(nn1-c1ccc(F)cc1)CCC(NCCc1ccncc1)C2)N1CCCCC1 (stereo unspecified) | 21 |

Target: Sigma intracellular receptor 2 (Homo sapiens, UniProt Q5BJF2)
Sequence (Q5BJF2 whole entry): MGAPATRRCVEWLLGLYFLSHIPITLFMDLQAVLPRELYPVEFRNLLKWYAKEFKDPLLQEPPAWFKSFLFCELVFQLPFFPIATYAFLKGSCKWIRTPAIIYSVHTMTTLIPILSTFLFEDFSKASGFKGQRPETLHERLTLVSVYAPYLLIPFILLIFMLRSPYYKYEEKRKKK
Assay: Displacement of [3H]-DTG from sigma2 receptor (unknown origin) after 120 mins in presence of sigma1 […] (+)-SKF10047 by microbeta scintillation counting method
Details: read-out: Ki
Outline: (§1)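 Radioligand binding run by an external screening program; sigma-1 tracer [3H]-pentazocine, sigma-2 tracer [3H]-DTG. Each compound first tested at a single 10 μM concentration. Those giving >50% inhibition were then titrated over a dose range to derive pKi.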

| SMILES | Ki [nM] |
| --- | --- |
| O=C(c1c2c(nn1-c1ccc(F)cc1)CCC(NCc1ccc(F)cc1)C2)N1CCCCC1 (stereo unspecified) | > 10000 |

Same assay, conditions: read-out: pKi (converted)

| SMILES | Ki [nM] |
| --- | --- |
| O=C(c1c2c(nn1-c1ccccc1)CCC(NCc1ccc(F)cc1)C2)N1CCCCC1 (stereo unspecified) | 158 |
| CCCn1nc(C(=O)N(C)C)c2c1CCC(NCCc1ccc3c(c1)OCO3)C2 (stereo unspecified) | 398 |
| O=C(c1c2c(nn1-c1ccc(O)cc1)CCC(NCCc1ccccc1)C2)N1CCCCC1 (stereo unspecified) | 251 |
| CCCn1nc(C(=O)N(C)C)c2c1CCC(NCc1ccc(F)cc1)C2 (stereo unspecified) | 2000 |
| CCCn1nc(C(=O)N2CCCCC2)c2c1CCC(NCCc1ccc(O)cc1)C2 (stereo unspecified) | 251 |
| O=C(c1nn(-c2ccccc2)c2c1CC(NCc1ccccc1)CC2)N1CCCCC1 (stereo unspecified) | 501 |
| O=C(c1c2c(nn1-c1ccccc1)CCC(NCCc1ccc3c(c1)OCO3)C2)N1CCCCC1 (stereo unspecified) | 31.6 |
| O=C(c1c2c(nn1-c1ccccc1)CCC(NCc1ccccc1)C2)N1CCCCC1 (stereo unspecified) | 126 |
| O=C(c1nn(-c2ccccc2)c2c1CC(NCCc1ccc3c(c1)OCO3)CC2)N1CCCCC1 (stereo unspecified) | 316 |
| CCCn1nc(C(=O)N(C)C)c2c1CCC(NCCc1ccc(C(F)(F)F)cc1)C2 (stereo unspecified) | 631 |
| O=C(c1nn(-c2ccccc2)c2c1CC(NCCc1ccc(F)cc1)CC2)N1CCCCC1 (stereo unspecified) | 100 |

Target: T1, Sigma non-opioid intracellular receptor 1
Assay: Displacement of [3H]-(+)-pentazocine from sigma1 receptor (unknown origin) expressed in HEK293 cell membranes after 120 mins by microbeta scintillation counting method
Details: not given
Outline: as §1

| SMILES | Ki [nM] |
| --- | --- |
| O=C(c1c2c(nn1-c1ccccc1)CCC(NCc1ccc(F)cc1)C2)N1CCCCC1 (stereo unspecified) | 31.6 |
| CCCn1nc(C(=O)N(C)C)c2c1CCC(NCCc1ccc3c(c1)OCO3)C2 (stereo unspecified) | 501 |
| O=C(c1c2c(nn1-c1ccc(O)cc1)CCC(NCCc1ccccc1)C2)N1CCCCC1 (stereo unspecified) | 316 |
| NC(=O)c1ccc(-n2nc3c(c2C(=O)N2CCCCC2)CC(NCCc2ccccc2)CC3)cc1 (stereo unspecified) | 631 |
| O=C(c1nn(-c2ccccc2)c2c1CC(NCc1ccccc1)CC2)N1CCCCC1 (stereo unspecified) | 631 |
| O=C(c1c2c(nn1-c1ccccc1)CCC(NCCc1ccc3c(c1)OCO3)C2)N1CCCCC1 (stereo unspecified) | 63.1 |
| O=C(c1c2c(nn1-c1ccccc1)CCC(NCc1ccccc1)C2)N1CCCCC1 (stereo unspecified) | 39.8 |
| O=C(c1nn(Cc2ccccc2)c2c1CC(NCc1ccc(F)cc1)CC2)N1CCCCC1 (stereo unspecified) | 251 |
| O=C(c1c2c(nn1-c1ccccc1)CCC(NCCc1ccc(C(F)(F)F)cc1)C2)N1CCCCC1 (stereo unspecified) | 200 |
| O=C(c1nn(-c2ccccc2)c2c1CC(NCCc1ccc3c(c1)OCO3)CC2)N1CCCCC1 (stereo unspecified) | 501 |
| O=C(c1nn(-c2ccccc2)c2c1CC(NCCc1cccc(O)c1)CC2)N1CCCCC1 (stereo unspecified) | 200 |
| CCCn1nc(C(=O)N(C)C)c2c1CCC(NCCc1ccc(C(F)(F)F)cc1)C2 (stereo unspecified) | 2510 |
| O=C(c1c2c(nn1-c1ccc(F)cc1)CCC(NCCc1ccncc1)C2)N1CCCCC1 (stereo unspecified) | 100 |
| O=C(c1nn(-c2ccccc2)c2c1CC(NCCc1ccc(F)cc1)CC2)N1CCCCC1 (stereo unspecified) | 126 |
| O=C(c1nn(-c2ccccc2)c2c1CC(NCCc1ccc(C(F)(F)F)cc1)CC2)N1CCCCC1 (stereo unspecified) | 316 |

Species: Homo sapiens
Assay: Selectivity for sigma1 receptor (unknown origin) over sigma2 receptor (unknown origin)
Details: not given

| SMILES | Selectivity ratio |
| --- | --- |
| O=C(c1c2c(nn1-c1ccc(F)cc1)CCC(NCc1ccc(F)cc1)C2)N1CCCCC1 (stereo unspecified) | > 500 |

Target: not listed separately
Assay: Displacement of [3H]-DTG from sigma2 receptor in guinea pig brain membranes after 120 mins in presence of sigma1 […] (+)-SKF10047 by microbeta scintillation counting method
Format: cell membranes, Cavia porcellus
Details: not given

| SMILES | Ki [nM] |
| --- | --- |
| CC(C)=CCN1CC[C@]2(C)c3cc(O)ccc3C[C@H]1[C@H]2C [(+)-PENTAZOCINE] | 1540 |
| Cc1nc(-c2ccc(Cl)cc2)nc(OCCCN2CCCCC2)c1Cl | 1420 |
| Clc1ccc(Cn2cc(NCCN3CCOCC3)nn2)cc1Cl | > 10000 |
| c1ccc(OCc2cc(OC[C@@H]3CCCN3)no2)cc1 | 1310 |
| Cc1ccccc1NC(=N)Nc1ccccc1C [DITOLYLGUANIDINE] | 28.4 |
